≈ marks a conversion by molar mass, not a printed value. Starred links: 1 amine or outer side, 2 acyl side, 3 side chain; linkers in the order of their positions; H or OH if unused. Non-standard residues stand in square brackets, D forms with d. Residues, ends and D or L forms follow the SMILES beside them. X1 = CC(C)(O)[C@H](O[*:1])C(=O)[*:2]; dNMeF = CN[C@H](Cc1ccccc1)C(=O)O; Hica(2S) = CC(C)C[C@H](O)C(=O)O; Hiv = CC(C)[C@H](O)C(=O)O; NMeA = CN[C@@H](C)C(=O)O
Assays:
[1] = system: CCRF-CEM; test: Cytotoxicity against human CEM cells by disk diffusion soft agar colony formation assay; format: cell-based
Summary of the method: (§1)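 Cell-based soft agar disk diffusion assay, applied to extracts, partition fractions and pure compounds. Read-out is the inhibition zone in zone units. The panel covers solid tumour cells (Colon 38, Colon H116, Lung H125), leukaemia cells (L1210, CEM) and normal CFU-GM. A sample counts as solid-tumour selective when the solid tumour zone exceeds the leukaemia or normal cell zone by more than 250 units.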

[2] = system: MC-38; test: Cytotoxicity against mouse C38 cells by disk diffusion soft agar colony formation assay; format: functional; summary of the method: as §1
[3] = Cytotoxicity against human H116 cells by disk diffusion soft agar colony formation assay; format: functional; summary of the method: as §1
[4] = Cytotoxicity against mouse CFU-GM cells by disk diffusion soft agar colony formation assay; format: cell-based; summary of the method: as §1
[5] = Cytotoxicity against human CFU-GM cells by disk diffusion soft agar colony formation assay; format: cell-based; summary of the method: as §1
[6] = Cytotoxicity against human H125 cells by disk diffusion soft agar colony formation assay; format: functional; summary of the method: as §1
[7] = system: L1210; test: Cytotoxicity against mouse L1210 cells by disk diffusion soft agar colony formation assay; format: functional; summary of the method: as §1
[8] = system: Enterococcus durans; test: Antibacterial activity against Enterococcus durans; format: functional
[9] = system: Staphylococcus epidermidis; test: Antibacterial activity against Staphylococcus epidermidis; format: functional

MIC [8]	MIC [9]	SMILES	Activity [1]	Activity [2]	Activity [3]	Activity [4]	Activity [5]	Activity [6]	Activity [7]
–	–	C[C@H]1CCC/C=C/[C@@H]2C[C@H](O)C[C@H]2[C@H](O)/C=C/C(=O)O1 [BREFELDIN A]	0 Zone units	150 Zone units	900 Zone units	Not Active	1000 Zone units	600 Zone units	0 Zone units
100 µg/mL (≈ 162 µM)	100 µg/mL (≈ 162 µM)	CC(C)C[C@@H]1OC(=O)[C@H](C)NC(=O)[C@H](C(C)(C)O)OC(=O)[C@H](C)N(C)C(=O)[C@@H](C)NC(=O)[C@@H](Cc2ccccc2)N(C)C1=O [GUANGOMIDE A] (cyclo(A[Hica(2S)][dNMeF][dA][NMeA][X1]))	–	0 Zone units	50 Zone units	Not Active	Not Active	0 Zone units	0 Zone units
100 µg/mL (≈ 166 µM)	100 µg/mL (≈ 166 µM)	CC(C)C[C@@H]1OC(=O)[C@H](C)NC(=O)[C@H](C(C)C)OC(=O)[C@H](C)N(C)C(=O)[C@@H](C)NC(=O)[C@@H](Cc2ccccc2)N(C)C1=O [GUANGOMIDE B] (cyclo(A[Hica(2S)][dNMeF][dA][NMeA][Hiv]))	–	–	–	–	–	–	–

Source: ChEMBL document CHEMBL1158099, “A chemical study of cyclic depsipeptides produced by a sponge-derived fungus” (J Nat Prod, 2006)
